Results taken from ChEMBL document CHEMBL3244009, “Potential steroidal antiestrogens” (1977).

What was measured:
Rattus norvegicus [1] = test: Antiestrogenic activity in immature Wistar rat assessed as reduction of 17beta-estradiol-induced mean uterine weight at 10 molar ratio of compound/17beta-estradiol, sc qd for 3 days (reference value: 64.4 +/- 3.5 mg); format: functional
How it was run: (§1)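 Immature Wistar rats, randomized into groups of 5-6, injected sc daily for 3 days with arachis oil vehicle, 17β-estradiol alone or estradiol plus test compound. Estradiol and compound are given as two separate injections. Estradiol total dose […]. Read-out is uterine weight, reported as mean ± SEM in mg.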

[2] = molecular target: T1, Estrogen receptor (Mus musculus) (UniProt P19785); test: Displacement of [6,7-3H]-17beta-estadiol from estrogen receptor in Tuck No. 1 mouse uterine cytosol at 10 molar ratio of compound/radioligand incubated 15 mins prior to radioligand addition measured after 1 hr by liquid scintillation counting relative to control; settings: Uterus
T1 sequence (whole entry): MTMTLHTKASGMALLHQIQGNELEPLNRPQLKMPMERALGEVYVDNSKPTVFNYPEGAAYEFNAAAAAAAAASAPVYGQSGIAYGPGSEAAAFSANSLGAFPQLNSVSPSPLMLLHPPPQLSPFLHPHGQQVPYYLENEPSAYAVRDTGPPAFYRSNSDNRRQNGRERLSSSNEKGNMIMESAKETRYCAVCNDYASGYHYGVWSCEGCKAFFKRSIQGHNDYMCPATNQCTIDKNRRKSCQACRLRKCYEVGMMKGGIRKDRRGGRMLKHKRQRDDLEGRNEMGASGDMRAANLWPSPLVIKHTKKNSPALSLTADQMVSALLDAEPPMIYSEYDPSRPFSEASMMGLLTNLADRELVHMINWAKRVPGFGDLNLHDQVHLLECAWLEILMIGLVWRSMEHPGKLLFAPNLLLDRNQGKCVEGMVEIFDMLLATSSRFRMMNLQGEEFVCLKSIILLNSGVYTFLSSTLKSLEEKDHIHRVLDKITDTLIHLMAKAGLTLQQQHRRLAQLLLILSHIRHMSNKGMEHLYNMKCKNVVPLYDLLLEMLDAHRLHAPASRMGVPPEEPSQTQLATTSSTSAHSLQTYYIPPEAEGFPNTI
How it was run: (§2)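 Uterine cytosol is the 105 000g, 1 h, 4-5 °C supernatant of homogenates from mice ovariectomized one week earlier, prepared in Tris 0.01 M pH 7.4 with EDTA and DTT. Compound is preincubated with cytosol 15 min at 5-7 °C, then [6,7-3H]-estradiol (0.5 × 10^-12 g mol) is added for 1 h. Samples are run on 10-30% sucrose gradients. Inhibition is calculated from 8S-peak cpm normalized to total cpm versus control.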

Mus musculus [3] = test: Antiestrogenic activity in immature Tuck No. 1 mouse assessed as reduction of 17beta-estradiol-induced mean uterine weight at 10 molar ratio of compound/17beta-estradiol, sc qd for 3 days (reference value: 25.5 +/- 1.9 mg); format: functional
[4] = molecular target: T1, Estrogen receptor (Mus musculus); test: Displacement of [6,7-3H]-17beta-estadiol from estrogen receptor in Tuck No. 1 mouse uterine cytosol at 1 molar ratio of compound/radioligand incubated 15 mins prior to radioligand addition measured after 1 hr by liquid scintillation counting relative to control; settings: Uterus; how it was run: as §2
[5] = molecular target: T1, Estrogen receptor (Mus musculus); test: Displacement of [6,7-3H]-17beta-estadiol from estrogen receptor in Tuck No. 1 mouse uterine cytosol at 3.16 molar ratio of compound/radioligand incubated 15 mins prior to radioligand addition measured after 1 hr by liquid scintillation counting relative to control; settings: Uterus
How it was run: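 Uteri from Tuck No. 1 mice (6 weeks old, ovariectomized, used 1 week later) pulverized and homogenized at 4 °C in 0.01 M Tris pH 7.4 with EDTA and dithiothreitol; 105000g, 1 h cytosol. Compound preincubated with cytosol 15 min at 5-7 °C, then [6,7-3H]-estradiol added for 1 h. 10-30% sucrose gradients spun 275000g, 15 h; % inhibition computed from 8S-peak cpm normalized to total gradient cpm versus control.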

[6] = molecular target: T1, Estrogen receptor (Mus musculus); test: Displacement of [6,7-3H]-17beta-estadiol from estrogen receptor in Tuck No. 1 mouse uterine cytosol at 1000 molar ratio of compound/radioligand incubated 15 mins prior to radioligand addition measured after 1 hr by liquid scintillation counting relative to control; settings: Uterus; how it was run: as §2
[7] = molecular target: T1, Estrogen receptor (Mus musculus); test: Displacement of [6,7-3H]-17beta-estadiol from estrogen receptor in Tuck No. 1 mouse uterine cytosol at 100 molar ratio of compound/radioligand incubated 15 mins prior to radioligand addition measured after 1 hr by liquid scintillation counting relative to control; settings: Uterus; how it was run: as §2
Mus musculus [8] = test: Antiestrogenic activity in immature Tuck No. 1 mouse assessed as reduction of 17beta-estradiol-induced mean uterine weight at 100 molar ratio of compound/17beta-estradiol, sc qd for 3 days (reference value: 25.5 +/- 1.9 mg); format: functional
Rattus norvegicus [9] = test: Antiestrogenic activity in immature Wistar rat assessed as reduction of 17beta-estradiol-induced mean uterine weight at 3.16 molar ratio of compound/17beta-estradiol, sc qd for 3 days (reference value: 64.4 +/- 3.5 mg); format: functional; how it was run: as §1
Rattus norvegicus [10] = test: Antiestrogenic activity in immature Wistar rat assessed as reduction of 17beta-estradiol-induced mean uterine weight at 200 molar ratio of compound/17beta-estradiol, sc qd for 3 days (reference value: 64.4 +/- 3.5 mg); format: functional; how it was run: as §1
Mus musculus [11] = test: Antiestrogenic activity in immature Tuck No. 1 mouse assessed as reduction of 17beta-estradiol-induced mean uterine weight at 1000 molar ratio of compound/17beta-estradiol, sc qd for 3 days (reference value: 25.5 +/- 1.9 mg); format: functional

Structure (SMILES): C[C@]12CC[C@@H]3c4ccc(O)cc4C(c4ccccc4)=C[C@H]3[C@@H]1CC[C@@H]2O
- Activity (Rattus norvegicus [1]): 74.1 mg
- Activity [2]: 3%
- Activity (Mus musculus [3]): 28.6 mg
- Activity [4]: 66%
- Activity [5]: 13%

Structure (SMILES): C[C@]12CC[C@@H]3c4ccc(O)cc4C(=O)C[C@H]3[C@@H]1CC[C@@H]2O
- Activity [5]: 38%

Structure (SMILES): Cc1cc(O)cc2c1[C@H]1CC[C@]3(C)[C@@H](O)CC[C@H]3[C@@H]1CC2=O
- Activity [6]: 14%
- Activity [7]: 38%

Structure (SMILES): CN(C)CCOc1ccc2c(c1)C(c1ccccc1)=C[C@@H]1[C@@H]2CC[C@]2(C)[C@@H](O)CC[C@@H]12
- Activity [6]: 103%

Structure (SMILES): CN(C)CCOc1ccc2c(c1)C(=O)C[C@@H]1[C@@H]2CC[C@]2(C)[C@@H](O)CC[C@@H]12
- Activity [6]: 66%

Structure (SMILES): CCN(CC)CCOc1ccc2c(c1)C(Cc1ccccc1)=C[C@@H]1[C@@H]2CC[C@]2(C)[C@@H](O)CC[C@@H]12
- Activity [6]: 89%

Structure (SMILES): Cc1cc(OCCN(C)C)cc2c1[C@H]1CC[C@]3(C)[C@@H](O)CC[C@H]3[C@@H]1C=C2c1ccccc1
- Activity [6]: 88%

Structure (SMILES): CCN(CC)CCOc1ccc2c(c1)C(c1ccccc1)=C[C@@H]1[C@@H]2CC[C@]2(C)[C@@H](O)CC[C@@H]12
- Activity [6]: 101%

Structure (SMILES): C[C@]12CC[C@@H]3c4ccc(O)cc4/C(=N\N4C(=N)SCC4=O)C[C@H]3[C@@H]1CC[C@@H]2O
- Activity [2]: 84%
- Activity (Mus musculus [3]): 28.4 mg

Structure (SMILES): C[C@]12CC[C@@H]3c4ccc(O)cc4/C(=N\NC(N)=S)C[C@H]3[C@@H]1CC[C@@H]2O
- Activity (Mus musculus [8]): 34.3 mg
- Activity (Rattus norvegicus [9]): 77.7 mg
- Activity [2]: 54%

Structure (SMILES): Cc1cc(O)cc2c1[C@H]1CC[C@]3(C)[C@@H](O)CC[C@H]3[C@@H]1C=C2c1ccccc1
- Activity (Rattus norvegicus [10]): 97.1 mg
- Activity (Mus musculus [11]): 32.9 mg
- Activity [6]: 18%
- Activity [7]: 87%
